RBBP9 inhibitor – blocks human serine hydrolase RBBP9. O75884. recombinant RBBP9, FP-Rh probe fluorescence polarization. inhibition, % at 7.94 µM. 220,000 compounds, 0.2% hits. AID 1515;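 active = inhibition above the campaign mean of all tested compounds plus 3 SD, cut at about 14% in these data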;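 note: plate controls were DMSO wells with RBBP9 for no effect and wells lacking RBBP9 protein for full effect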
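Controls: DMSO-treated enzyme wells and wells lacking RBBP9 | Material: RBBP9 protein | Technique: Fluorescence polarization | Replication: Single well per compound, no replicates | Buffer or medium: Tris-NaCl-Pluronic buffer, pH 8.0 | Timing: 30 min compound preincubation, 45 min probe labeling, 25 °C | Read-out basis: Percent inhibition from mP, scaled between DMSO and no-protein wells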
SUMO HTRF inh – blocks human SUMOylation mediated by UBC9; 290,000 compounds, 0.36% hits; inhibition, % at 35 µM; AID 2006; P63279; HTRF SUMOylation assay, SAE1/SAE2 + UBC9, in vitro; in the data active = inhibition above about 50%, passing the limit was not always enough; inconclusive = no clear call, values can overlap the other calls
Rin1 Abl inh – human Rin1-Abl interaction inhibition | P00519+Q13671 | TR-FRET Rin1/Abl binding, biochemical | inhibition, % at 7.35 µM | 360,000 compounds, 0.4% hits | AID 588664; in the data active = inhibition above about 5%, passing the limit was not always enough
PREPL inh – human PREPL enzyme inhibition. Q4J6C6. recombinant PREPL, fluorescence polarization activity-based probe. inhibition, % at 5.96 µM. 320,000 compounds, 0.68% hits; in the data active = inhibition above about 43%;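 note: 0% = enzyme with DMSO and 100% = wells lacking enzyme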
Target sequence (Q4J6C6 whole entry, looked up): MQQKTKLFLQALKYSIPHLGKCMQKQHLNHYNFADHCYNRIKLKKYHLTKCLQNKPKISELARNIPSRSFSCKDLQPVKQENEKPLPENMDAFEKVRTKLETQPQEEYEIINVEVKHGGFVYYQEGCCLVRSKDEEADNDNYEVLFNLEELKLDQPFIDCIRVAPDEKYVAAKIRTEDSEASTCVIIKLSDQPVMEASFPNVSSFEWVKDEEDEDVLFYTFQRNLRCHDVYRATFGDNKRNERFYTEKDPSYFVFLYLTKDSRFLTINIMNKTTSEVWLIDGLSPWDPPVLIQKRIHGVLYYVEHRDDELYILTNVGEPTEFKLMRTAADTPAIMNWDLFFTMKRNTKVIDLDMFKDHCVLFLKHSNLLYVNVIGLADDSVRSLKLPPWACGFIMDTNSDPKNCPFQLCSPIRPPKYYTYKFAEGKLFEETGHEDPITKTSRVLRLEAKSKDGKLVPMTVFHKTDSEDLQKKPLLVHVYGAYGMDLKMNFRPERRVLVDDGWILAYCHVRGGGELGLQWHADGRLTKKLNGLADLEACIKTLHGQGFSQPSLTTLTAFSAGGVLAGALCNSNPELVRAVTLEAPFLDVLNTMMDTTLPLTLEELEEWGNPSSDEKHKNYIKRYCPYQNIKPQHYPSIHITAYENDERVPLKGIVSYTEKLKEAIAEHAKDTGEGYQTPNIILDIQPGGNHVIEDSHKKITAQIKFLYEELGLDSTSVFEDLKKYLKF
ALR H2O2 inh – blocks human ALR sulfhydryl oxidase activity; inhibition, % (test concentration not listed); 290,000 compounds, 3.8% hits; purified ALR, DTT oxidation, H2O2 HRP-luminol luminescence; P55789;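 active = mean replicate inhibition above about 79%, with every replicate also reaching it, limit read from the data; inconclusive = only one of the two criteria met; inactive = mean below limit and not every replicate reaching it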
UBC13 inh – inhibitors of human UBC13 polyubiquitin chain formation; P61088; TR-FRET; inhibition, % at 20 µM; 330,000 compounds, 0.47% hits; in the data active = inhibition above about 45%, passing the limit was not always enough; inconclusive = no clear call, values can overlap the other calls
Starred values were filed as active, the others as inactive; ? = inconclusive; . = no result given. A selection: hits, their analogues and other compounds. The true share with any hit is near 4.3%.

SMILES	RBBP9 inhibitor	SUMO HTRF inh	Rin1 Abl inh	PREPL inh	ALR H2O2 inh	UBC13 inh
C=CCC[C@@H](Cc1ccc(F)cc1)C(=O)OC[C@@H](NC(=O)[C@@H](CC=C)CC(=O)N(CCO)Cc1ccccc1)c1ccccc1	.	.	1	7	1	-3
O=C(OCc1nc(-c2ccccc2Cl)no1)c1ccco1	.	.	-6	7	-1	8
CC1CC2=C(C(=O)O1)C(c1ccc(Cl)cc1)Nc1ccccc1N2 (centres undefined)	-4	13	0	19	99*	1
CCOC(=O)c1ccc(NC(=O)CN2CCN(c3ccccc3)CC2)cc1	0	-15	2	-33	2	5
COc1ccc(/C=N/N2CCN(c3ccccc3OC)CC2)cc1OC	-4	0	4	19	32	4
CC(=O)OCC1(C)CN(c2ccccc2)N(C(=O)c2ccc(C(C)(C)C)cc2)C1=O (centres undefined)	-4	-8	-3	.	.	.
COc1ccccc1N1CCN(C(=O)CC(NC(=O)c2ccccc2Cl)c2ccccc2)CC1 (centres undefined)	.	.	1	.	.	-1
NC(=O)C1(N2CCCCC2)CCN(C(=O)CSc2nc3ccccc3s2)CC1	-9	-7	-1	15	.	-1
Nn1cc(-c2ccccc2)nc1SCC(=O)Nc1cccc(S(N)(=O)=O)c1	-6	14	-3	-5	99*	13
COc1ccc(/C=C/C(=O)Nc2ccc(C)c(S(=O)(=O)N3CCOCC3)c2)cc1	.	.	3	6	.	2
Cc1ccc(NC(=O)c2ccc(Br)o2)c([N+](=O)[O-])c1	.	.	2	.	.	.
Nc1ccc2oc3ccc(N)cc3c(=O)c2c1	-3	31	-8	24	99*	-50
CCN(CC)c1ccc(/C=N/N2CCN(c3ccccc3OC)CC2)cc1	.	4	1	2	99*	3
COc1ccc(NC2CCCN(C(=O)c3ccc(CSC)o3)C2)cc1OC (centres undefined)	.	-10	3	4	99*	-12
Cc1ccc(-n2c(SCC(=O)O)nc3sc4c(c3c2=O)CC(C)(C)SC4)cc1	.	.	-5	.	.	.
Cc1onc(-c2c(F)cccc2Cl)c1C(=O)OCC(=O)Nc1cccc(S(=O)(=O)N(C)C)c1	.	.	0	.	.	.
COc1ccc(C2=CSC3=NCCN23)cc1F	-4	17	-3	-7	85*	7
O=C(O)Cc1ccc(NC(=O)COc2ccc3ccccc3c2)cc1	.	7	-1	-4	-52	1
Cc1ccc2occ(C3N[C@H](C(=O)O)CS3)c(=O)c2c1 (some centres undefined)	-8	21	3	-6	99*	-7
O=C(Nc1ccc2c(c1)OCO2)c1c[nH]c(=O)n(-c2ccc(F)cc2)c1=O	.	19	-1	17	-33	-11
CC1=C(C)CC2(SC1)C(=O)N(c1ccccc1)N=C2N (centres undefined)	-4	6	0	7	94*	-5
CC(=O)Nc1ccc(C23CC4CC(CC(C4)C2)C3)cc1	.	-14	0	-6	-31	10
O=c1c2ccccc2sc2ccc(C#CC3(O)CCCCC3)cc12	.	.	-2	-10	-13	14
Cc1ccc(C)c(N2CCN(C(=O)c3ccc4nc(-c5ccco5)c(-c5ccco5)nc4c3)CC2)c1	1	-3	-1	9	0	-13
CC1(C)CC2(CC(c3ccccc3F)c3ccc(O)c(O)c3O2)NC(=S)N1 (centres undefined)	-5	7	7	18	99*	12
SMILES	RBBP9 inhibitor	SUMO HTRF inh	Rin1 Abl inh	PREPL inh	ALR H2O2 inh	UBC13 inh
CC(Sc1nnc(C(C)Oc2ccc(F)cc2)o1)C(=O)NCc1ccc2c(c1)OCO2 (centres undefined)	.	.	0	.	.	.
C=CCN1CC(O)=C(c2nc3ccccc3[nH]2)C1=N	1	4	0	11	83*	9
COC(=O)CC1SC(=O)NC1=Nc1ccc(O)cc1 (centres undefined)	-16	-2	-2	2	96*	5
CCCC(=O)Nc1ccc2nc(SCC(=O)Nc3nccs3)sc2c1	6	2	-1	16	99*	-2
Cc1ccc(C2c3c(oc4ccccc4c3=O)C(=O)N2c2nnc(C(C)C)s2)o1 (centres undefined)	-4	5	-2	-1	97*	3
N#Cc1c(NC(=O)/C=C/c2ccco2)sc2c1CCCC2	-8	40	0	8	14	.
CC(C)(C)S(=O)(=O)/C(C#N)=N/Nc1ccc(Cl)cc1	-10	-4	6	11	99*	-13
Cc1ccc2nsnc2c1N	-3	19	-5	12	-24	-25
CCN(CC)c1ccc(NC(=O)CN2CCN(S(=O)(=O)c3cc(Cl)ccc3OC)CC2)cc1	-2	-12	1	72*	.	-1
Cc1ccc(NC(=O)c2ccccc2)s1	2	16	-2	7	95*	-14
CCc1c(O)nc(SCC(=O)Nc2ccccc2OC)[nH]c1=O	-1	7	-5	-3	99*	16
O=C(CC1C(=O)NCCN1Cc1ccccc1)NC1CCCCC1 (centres undefined)	.	.	-4	.	.	.
CCc1ccccc1Nc1nc(N)nc(COC(=O)c2c(C)noc2C)n1	.	.	1	0	-3	-3
COc1ccc(-c2ccc(CNCc3ccccn3)o2)cc1Cl	.	6	.	51*	7	.
NS(=O)(=O)c1cccc(NC(=O)COc2ncnc3c2cnn3-c2ccccc2)c1	-5	-12	-3	-4	-5	2
COC(=O)C1C(O)=C(C=Nc2ccccc2)C(=O)CC1(C)C (centres undefined)	4	23	-1	0	100*	-13
COC(=O)c1ccc(CSCC(=O)Nc2ccccc2)cc1	1	-2	3	2	92*	7
CC(=O)/C(=N\Nc1ccc(C)cc1)N1CCOCC1	5	-14	3	1	99*	-14
CC(C)(C)C1CCc2sc(C(=O)NNC(=O)CCl)cc2C1 (centres undefined)	-6	11	0	.	.	.
CCN(c1ccccc1)C1(O)C(=O)c2ccccc2C1=O	-5	-10	1	-6	95*	0
CC(=O)NC(Cc1c[nH]c2ccccc12)C(=O)OCC(=O)Nc1ccc2c(c1)OCO2 (centres undefined)	-5	24	-8	32	89*	-4
Nc1nnc(SCC(=O)Nc2ccc(S(=O)(=O)N3CCOCC3)cc2)s1	12	8	1	8	96*	1
CN1CCN(C(=O)CCNC(=O)Cn2ccc3ccccc3c2=O)CC1	-7	17	4	-7	-11	-1
COC(=O)C1=CN(Cc2ccccc2)C=C(C(=O)OC)C1c1cc(F)ccc1F	.	15	2	-1	.	14
Cc1ccc(-n2c(=O)c3c4c(sc3n3c(=S)[nH]nc23)CCC4)cc1	-5	7	0	16	7	5
Fc1ccc(C(c2nnnn2C2CCCC2)N2CCc3ccccc32)cc1 (centres undefined)	-3	-16	-2	14	91*	-14
COc1ccc2nc(NC(=O)C3COc4ccccc4O3)sc2c1 (centres undefined)	-11	-6	1	8	.	-1

Compound activity (PubChem)
